The source of these data is article PMC5629310 (Journal of Arthropod-Borne Diseases, 2017).

Series [1] deals with Leishmania major promastigotes (vaccine strain MRHO/IR/75/ER). As to the kind of experiment: Antileishmanial activity against Leishmania major promastigotes. It counts as cell-based. The conditions noted are these: for IC50: Leishmania major, 24 h, read-out: Anti-promastigote activity IC50.
Series [2] can be described thus: Toxicity against macrophages. The conditions noted are these: BALB/c, mouse, mouse peritoneal macrophages. The class given is cell-based, mouse. In a few lines: (§1)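 BALB/c peritoneal macrophages, collected by PBS lavage, were kept in RPMI 1640 with 10% heat-inactivated FBS, 2mM glutamine and penicillin/streptomycin. Cells were seeded at 2×10^5/well and allowed to adhere. Medium was replaced with a graded series of test compound for 24 h at 37 °C, 5% CO2, with a DMSO negative control. Viability was read by MTT. Two independent experiments were run in triplicate, and CC50 was taken by linear regression.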

For series [3], the system named is mouse peritoneal macrophages. As to the kind of experiment: Toxicity against macrophages. It counts as cell-based. The conditions noted are these: CC50 macrophages / IC50 promastigotes. An outline of the steps:
as §1

For series [4], the system named is Leishmania major promastigotes (vaccine strain MRHO/IR/75/ER). The conditions noted are these: read-out: Anti-promastigote activity IC50; L. major promastigotes; previous compounds 1a-b; ref Tahghighi et al. 2013; cited from earlier work.
Series [5] relates to mouse peritoneal macrophages. The conditions noted are these: read-out: Cytotoxicity CC50, previous compounds 1a-b, ref Tahghighi et al. 2013; cited from earlier work.
Series [6] has as its system amastigote form of L. major in murine peritoneal macrophages. The conditions noted are these: previous compounds 1a-b; result in words; ref Tahghighi et al. 2013; cited from earlier work.

Read-outs that look alike come from different tables or passages of the source.

Turning to `O=[N+]([O-])c1ccc(-c2nnc(N3CCC(O)CC3)s2)o1` [Compound 5a, 1-(5-(5-nitrofuran-2-yl)-1,3,4-thiadiazol-2-yl)piperidin-4-ol], the concentration for half-maximal inhibition (IC50) in series [1] is 68.9 ± 0.107 µM. Further, it took 78.5 µM to reach half-maximal cytotoxicity in series [2] (CC50 at 24 h). Also, in series [3], the “SI (selectivity index CC50/IC50)” value came to 1.14.

On to `O=[N+]([O-])c1ccc(-c2nnc(N3CCC(O)CC3)s2)s1` [Compound 5b, 1-(5-(5-nitrothiophen-2-yl)-1,3,4-thiadiazol-2-yl)piperidin-4-ol], for which the 50% inhibitory concentration (IC50) in series [1] was 27 ± 0.12 µM. In addition, half-maximal cytotoxicity in series [2] (CC50 at 24 h) was put at 63.6 µM. In addition, the “SI (selectivity index CC50/IC50)” value in series [3] is on record as 2.35.

Turning to `O=[N+]([O-])c1ccc(-c2nnc(NCCCO)s2)o1` [Compound 1a, 3-(5-(5-nitrofuran-2-yl)-1,3,4-thiadiazol-2-ylamino) propan-1-ol], the IC50 in series [4] was 18 ± 0.2 µM. Also, the 50% cytotoxic concentration (CC50) in series [5] is 62.3 µM. The “Number of intracellular amastigotes per macrophage, percentage of macrophage infectivity and infectivity index compared with control group” value in series [6] is “decreased”.

As to `OC(Cn1cncn1)(Cn1cncn1)c1ccc(F)cc1F` [Fluconazole, reference compound], the IC50 in series [1] stood at 941.1 ± 4.98 µM.

Consider `O=[N+]([O-])c1ccc(-c2nnc(NCCCO)s2)s1` [Compound 1b, 3-(5-(5-nitrothiophen-2-yl)-1,3,4-thiadiazol-2-ylamino) propan-1-ol], for which, in series [4], the half-maximal inhibitory concentration (IC50) was 3 ± 0.41 µM. For the same compound, the “fold more potent than 5-nitrofuran counterpart 1a” value in series [1] (promastigote IC50, 1b versus 1a) worked out at 6 fold. Further, the CC50 in series [5] was 42.2 µM. For the same compound, the “Number of intracellular amastigotes per macrophage, percentage of macrophage infectivity and infectivity index compared with control group” value in series [6] is “decreased”.
